According to ChEMBL document CHEMBL1123864, “Synthetic bovine prothrombin precursor 13-29 for studies of vitamin K dependent carboxylase” (J Med Chem, 1987):
Blank lines part the entries; values can stand above or below the molecule they belong to. Peptide text beside a SMILES is read from it. * marks the point of attachment. Boc = CC(C)(C)OC(=O)*; Acm = CC(=O)NC*

How the values were obtained:
[1] = molecular target: T1, Vitamin K-dependent gamma-carboxylase (Rattus norvegicus) (UniProt O88496); experiment: Substrate activity was determined for the rat liver microsomal vitamin K dependent carboxylase by dpm incorporation at 0.0625 mM
T1 sequence (whole entry): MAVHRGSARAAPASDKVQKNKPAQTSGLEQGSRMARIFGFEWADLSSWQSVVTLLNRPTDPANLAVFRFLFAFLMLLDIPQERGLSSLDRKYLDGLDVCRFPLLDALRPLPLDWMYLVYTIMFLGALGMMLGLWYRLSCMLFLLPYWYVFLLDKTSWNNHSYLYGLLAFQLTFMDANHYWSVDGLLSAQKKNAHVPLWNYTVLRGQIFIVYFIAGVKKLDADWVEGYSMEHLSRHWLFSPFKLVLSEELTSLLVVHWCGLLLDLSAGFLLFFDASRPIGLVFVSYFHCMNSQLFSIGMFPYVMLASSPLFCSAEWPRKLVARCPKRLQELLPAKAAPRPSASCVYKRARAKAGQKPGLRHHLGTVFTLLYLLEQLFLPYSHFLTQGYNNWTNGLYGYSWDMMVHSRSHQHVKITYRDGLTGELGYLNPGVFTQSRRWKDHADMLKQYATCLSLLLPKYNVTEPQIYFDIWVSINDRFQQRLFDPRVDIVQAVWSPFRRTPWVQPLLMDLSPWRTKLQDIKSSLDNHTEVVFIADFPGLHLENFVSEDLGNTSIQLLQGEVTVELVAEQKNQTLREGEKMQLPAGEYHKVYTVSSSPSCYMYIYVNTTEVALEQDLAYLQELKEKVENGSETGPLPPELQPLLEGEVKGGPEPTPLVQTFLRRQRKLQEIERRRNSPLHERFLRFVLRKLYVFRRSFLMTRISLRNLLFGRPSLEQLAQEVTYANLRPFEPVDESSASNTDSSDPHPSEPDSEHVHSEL
In short: (§1)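 Rat liver microsomal carboxylase with the peptide as substrate. Incubations ran 60 min at 17 °C in duplicate and were averaged. Read-out was dpm incorporated, with the no-vitamin K blank subtracted. The enzyme requires oxygen, reduced vitamin K and carbon dioxide.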

[2] = molecular target: T1, Vitamin K-dependent gamma-carboxylase (Rattus norvegicus); experiment: Substrate activity was determined for the rat liver microsomal vitamin K dependent carboxylase by dpm incorporation at 0.125 mM; in short: as §1
[3] = molecular target: T1, Vitamin K-dependent gamma-carboxylase (Rattus norvegicus); experiment: Substrate activity was determined for the rat liver microsomal vitamin K dependent carboxylase by dpm incorporation at 0.25 mM; in short: as §1
[4] = molecular target: T1, Vitamin K-dependent gamma-carboxylase (Rattus norvegicus); experiment: Evaluated as substrate for the rat liver microsomal vitamin K dependent carboxylase by dpm incorporation at 0.0625 mM; in short: as §1
[5] = molecular target: T1, Vitamin K-dependent gamma-carboxylase (Rattus norvegicus); experiment: Evaluated as substrate for the rat liver microsomal vitamin K dependent carboxylase by dpm incorporation at 0.125 mM; in short: as §1
[6] = molecular target: T1, Vitamin K-dependent gamma-carboxylase (Rattus norvegicus); experiment: Evaluated as substrate for the rat liver microsomal vitamin K dependent carboxylase by dpm incorporation at 0.25 mM; in short: as §1
[7] = substrate: CC(C)C[C@H]1NC(=O)[C@H](N)CSSC[C@@H](C(=O)O)NC(=O)[C@@H]2CCCN2C(=O)[C@@H](CCC(=O)O)NC(=O)[C@H](CCC(=O)O)NC1=O; experiment: Binding affinity was evaluated for the compound against Vitamin K dependent carboxylase

Activity [1]: 240
Activity [2]: 480
Activity [3]: 810
Molecule: CC(C)C[C@H](NC(=O)[C@@H](N)CC(N)=O)C(=O)N[C@@H](CCC(=O)O)C(=O)N[C@@H](CCCN=C(N)N)C(=O)N[C@@H](CCC(=O)O)C(=O)N[C@@H]1CSSC[C@@H](C(=O)N[C@@H](CO)C(=O)N[C@@H](CCCN=C(N)N)C(=O)N[C@@H](CCC(=O)O)C(=O)N[C@@H](CCC(=O)O)C(=O)N[C@@H](C)C(=O)N[C@@H](Cc2ccccc2)C(=O)O)NC(=O)[C@@H]2CCCN2C(=O)[C@@H](CCC(=O)O)NC(=O)[C@H](CCC(=O)O)NC(=O)[C@@H](CC(C)C)NC1=O

Activity [4]: 3020
Activity [5]: 5770
Activity [6]: 11400
Molecule: COC(=O)[C@H](CC(C)C)NC(=O)[C@H](CCC(=O)O)NC(=O)[C@H](CCC(=O)O)NC(=O)OC(C)(C)C (Boc-Glu-Glu-Leu-OMe)

Activity [1]: 480
Activity [2]: 920
Activity [3]: 2380
Molecule: CC(=O)NCSC[C@H](NC(=O)[C@H](CCC(=O)O)NC(=O)[C@H](CCCN=C(N)N)NC(=O)[C@H](CCC(=O)O)NC(=O)[C@H](CC(C)C)NC(=O)[C@@H](N)CC(N)=O)C(=O)N[C@@H](CC(C)C)C(=O)N[C@@H](CCC(=O)O)C(=O)N[C@@H](CCC(=O)O)C(=O)N1CCC[C@H]1C(=O)N[C@@H](CSCNC(C)=O)C(=O)N[C@@H](CO)C(=O)N[C@@H](CCCN=C(N)N)C(=O)N[C@@H](CCC(=O)O)C(=O)N[C@@H](CCC(=O)O)C(=O)N[C@@H](C)C(=O)N[C@@H](Cc1ccccc1)C(=O)O (H-NLEREC(Acm)LEEPC(Acm)SREEAF-OH)

B1: Vitamin K-dependent gamma-carboxylase (Rattus norvegicus), O88496 (protein)
chain: T1 sequence (whole entry)
Km [7]: 3000 µM
